Assay results taken from PubChem BioAssay AID602154 (Broad Institute, 2011).
Activity calls are given as the source filed them.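 The calls were made as follows: active = compounds reducing DiI-HDL uptake fluorescence after washout, with fitted AC50 at most twice the top tested dose; inconclusive = flat partial inhibition of 30 to 70% or a poor fit; inactive = the rest.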

The compounds below were run against Scavenger receptor class B member 1 (Mus musculus) (UniProt Q61009) (assay: DiI-HDL uptake after washout and recovery – ldlA[mSR-BI] CHO cells, fluorescence, mechanism study for SR-BI HDL uptake inhibitor project, late-stage follow-up (AID 602154)).
Scavenger receptor class B member 1 (Mus musculus), sequence (Q61009 whole entry, looked up): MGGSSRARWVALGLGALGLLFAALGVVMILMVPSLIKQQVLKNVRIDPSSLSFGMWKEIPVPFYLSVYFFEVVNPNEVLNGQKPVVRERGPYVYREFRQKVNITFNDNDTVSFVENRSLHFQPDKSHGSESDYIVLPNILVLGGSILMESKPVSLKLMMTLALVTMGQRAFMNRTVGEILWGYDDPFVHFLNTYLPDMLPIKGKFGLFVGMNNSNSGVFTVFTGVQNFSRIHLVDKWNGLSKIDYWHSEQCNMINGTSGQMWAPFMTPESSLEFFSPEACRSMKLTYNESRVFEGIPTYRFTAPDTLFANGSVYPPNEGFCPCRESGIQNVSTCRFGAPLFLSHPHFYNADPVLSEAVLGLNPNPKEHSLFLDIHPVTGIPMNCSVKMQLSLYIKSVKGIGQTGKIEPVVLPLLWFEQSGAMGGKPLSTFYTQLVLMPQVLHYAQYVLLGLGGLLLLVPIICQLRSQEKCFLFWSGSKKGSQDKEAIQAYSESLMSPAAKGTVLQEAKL
Outline: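 Assay system: SR-BI-overexpressing LDL-receptor-null CHO cells; Medium: BSA (fatty acid-free) and HEPES uptake buffer; Probe or stimulus: DiI-labelled HDL, 10 µg/mL, during uptake step; Schedule: 2 h compound, 4 h washout, 3 h DiI-HDL; Measured by: DiI fluorescence, 550/595 nm, bottom read.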
An AC50 of 860 nM was found for COCC(=O)N1CCc2cc(-c3csc(NC(=O)c4cc(OC)cc(OC)c4)n3)ccc21 in this work. An AC50 of 0.598 nM was found for CCCCCCC1CCC/C1=N\NC(N)=S (stereo not drawn) in this work. In the case of C[C@H](C(=O)NC1CCCC1)N(C(=O)Cn1nnc(-c2ccc3c(c2)OCO3)n1)C1CCCCC1, the AC50 is reported as > 70000 nM (inactive).
